Reference: ChEMBL document CHEMBL3085659, “Synthesis, antiproliferative and apoptosis-inducing activity of thiazolo[5,4-d]pyrimidines” (Eur J Med Chem, 2013)

Tests used:
[1] = system: A549; experiment: Cell cycle arrest in human A549 cells assessed as accumulation at G2 phase at 3 uM after 24 hrs using propidium iodide staining by flow cytometry (reference value: 1%); format: functional
Procedure, shortened: (§1)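 A549 at 1.2 × 10^5 cells/ml in six-well plates exposed 24 h to 1, 3 or 10 µM; PBS-washed, fixed overnight in 70% ethanol, RNase (100 µg/ml) digestion 45 min at 37 °C, propidium iodide staining; flow cytometric DNA content gives sub-G1 (apoptotic), G1, S and G2-M fractions versus untreated cells.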

[2] = Antiproliferative activity against human NCI-H322 cells assessed as growth inhibition at 10 uM after 48 hrs by SRB assay; format: functional; conditions: NCI-H322, 48 h, read-out: GI
[3] = Antiproliferative activity against human NCI-H322 cells after 48 hrs by SRB assay; format: functional, cell-based; conditions: NCI-H322, 48 h
[4] = system: A549; experiment: Cell cycle arrest in human A549 cells assessed as accumulation at G2 phase at 1 uM after 24 hrs using propidium iodide staining by flow cytometry (reference value: 1%); format: functional; procedure, shortened: as §1
[5] = system: A549; experiment: Induction of apoptosis in human A549 cells assessed as reduction of procaspase-3 expression after 24 hrs by Western blot analysis; format: functional, cell-based
Procedure, shortened: (§2)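 Cells treated 24 h (HL-60 at 5, 20, 30 µM; A549 at 1, 3, 10 µM); RIPA lysates, 70 µg protein resolved by SDS-PAGE, transferred to PVDF, blocked in 5% milk, probed for PARP-1 and procaspase-3 with HRP secondaries, ECL detection.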

[6] = system: A549; experiment: Cell cycle arrest in human A549 cells assessed as accumulation at S phase at 1 uM after 24 hrs using propidium iodide staining by flow cytometry (reference value: 40%); format: functional; procedure, shortened: as §1
[7] = system: A549; experiment: Cell cycle arrest in human A549 cells assessed as accumulation at G1 phase at 1 uM after 24 hrs using propidium iodide staining by flow cytometry (reference value: 59%); format: functional; procedure, shortened: as §1
[8] = system: A549; experiment: Induction of apoptosis in human A549 cells at 1 uM after 24 hrs using propidium iodide staining by flow cytometry (reference value: 7%); format: functional; procedure, shortened: as §1
[9] = system: A549; experiment: Induction of apoptosis in human A549 cells at 10 uM after 24 hrs using propidium iodide staining by flow cytometry (reference value: 7%); format: functional; procedure, shortened: as §1
[10] = system: PC-3; experiment: Antiproliferative activity against human PC3 cells assessed as growth inhibition at 10 uM after 48 hrs by SRB assay; format: functional; conditions: PC-3, 48 h, read-out: GI
[11] = system: A549; experiment: Antiproliferative activity against human A549 cells after 48 hrs by SRB assay; format: functional, cell-based; conditions: A549, 48 h
[12] = system: T47D; experiment: Antiproliferative activity against human T47D cells assessed as growth inhibition at 10 uM after 48 hrs by SRB assay; format: functional; conditions: read-out: GI
[13] = Antiproliferative activity against human MIAPaCa2 cells assessed as growth inhibition at 10 uM after 48 hrs by SRB assay; format: functional; conditions: MIA PaCa-2, 48 h, read-out: GI
[14] = system: T98G; experiment: Antiproliferative activity against human T98G cells after 48 hrs by SRB assay; format: functional, cell-based
[15] = system: A-431; experiment: Antiproliferative activity against human A431 cells assessed as growth inhibition at 10 uM after 48 hrs by SRB assay; format: functional; conditions: A-431, 48 h, read-out: GI
[16] = system: A549; experiment: Induction of apoptosis in human A549 cells at 3 uM after 24 hrs using propidium iodide staining by flow cytometry (reference value: 7%); format: functional; procedure, shortened: as §1
[17] = system: A549; experiment: Cell cycle arrest in human A549 cells assessed as accumulation at S phase at 10 uM after 24 hrs using propidium iodide staining by flow cytometry (reference value: 40%); format: functional; procedure, shortened: as §1
[18] = system: A549; experiment: Cell cycle arrest in human A549 cells assessed as accumulation at G2 phase at 10 uM after 24 hrs using propidium iodide staining by flow cytometry (reference value: 1%); format: functional; procedure, shortened: as §1
[19] = system: A-431; experiment: Antiproliferative activity against human A431 cells after 48 hrs by SRB assay; format: functional, cell-based; conditions: A-431, 48 h
[20] = system: A549; experiment: Cell cycle arrest in human A549 cells assessed as accumulation at G1 phase at 3 uM after 24 hrs using propidium iodide staining by flow cytometry (reference value: 59%); format: functional; procedure, shortened: as §1
[21] = system: A549; experiment: Induction of apoptosis in human A549 cells assessed as cleavage of PARP1 after 24 hrs by Western blot analysis; format: functional, cell-based; procedure, shortened: as §2
[22] = system: A549; experiment: Cell cycle arrest in human A549 cells assessed as accumulation at G1 phase at 10 uM after 24 hrs using propidium iodide staining by flow cytometry (reference value: 59%); format: functional; procedure, shortened: as §1
[23] = system: T98G; experiment: Antiproliferative activity against human T98G cells assessed as growth inhibition at 10 uM after 48 hrs by SRB assay; format: functional; conditions: read-out: GI
[24] = system: HL-60; experiment: Antiproliferative activity against human HL60 cells assessed as growth inhibition at 10 uM after 48 hrs by SRB assay; format: functional; conditions: HL-60, 48 h, read-out: GI
[25] = system: A549; experiment: Induction of apoptosis in human A549 cells assessed as nuclear condensation, membrane blebbing and formation of apoptotic bodies after 24 hrs using DAPI staining by fluorescence microscopic analysis; format: functional, cell-based
Procedure, shortened: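 A549 (1.5 × 10^5 cells/ml) treated 24 h at 1, 3, 5, 10 µM; trypsinized, methanol-fixed 20 min at −20 °C, DAPI (1 µg/ml) 20 min at 37 °C; nuclei scored by UV fluorescence microscopy at 40× for condensation, blebbing, apoptotic bodies; paclitaxel 1 µM positive control, untreated cells as reference.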

[26] = system: A549; experiment: Cell cycle arrest in human A549 cells assessed as accumulation at S phase at 3 uM after 24 hrs using propidium iodide staining by flow cytometry (reference value: 40%); format: functional; procedure, shortened: as §1
[27] = system: A549; experiment: Antiproliferative activity against human A549 cells assessed as growth inhibition at 10 uM after 48 hrs by SRB assay; format: functional; conditions: A549, 48 h, read-out: GI

Molecule `CCN(CC)c1ncnc2sc(Nc3ccc(Cl)cc3)nc12` has an Activity [1] of 4%, an inhibition of growth at 10 µM [2] of 57% and an IC50 [3] of 7.1 µM. For the same molecule, the Activity [4] was 1%, the Activity [5] was “Dose-dependent effect” and the Activity [6] was 44%. It also gave an Activity [7] of 55%, an Activity [8] of 22% and an Activity [9] of 53%. It also gave an inhibition of growth at 10 µM [10] of 22%, an IC50 [11] of 1400 nM and an inhibition of growth at 10 µM [12] of 18%. The inhibition of growth at 10 µM [13] was 14%, the IC50 [14] was 3.4 µM and the inhibition of growth at 10 µM [15] was 82%. For the same molecule, the Activity [16] was 44%, the Activity [17] was 43% and the Activity [18] was 26%. The IC50 [19] was 3.1 µM, the Activity [20] was 65% and the Activity [21] was “Dose-dependent effect”. For the same molecule, the Activity [22] was 31%, the inhibition of growth at 10 µM [23] was 74% and the inhibition of growth at 10 µM [24] was 22%. The Activity [25] was “Dose-dependent effect”, the Activity [26] was 31% and the inhibition of growth at 10 µM [27] was 81%.
